Experimental data as given in article PMC8268672 (Bioorganic Chemistry, 2021).
Values after ≈ are worked out from the molar mass of the structure shown.

Tests used:
Assay type in all cases: cell-based
[1] = test system: Klebsiella aerogenes (NCIM-2098); experiment: Agar disk diffusion, inhibition zone; details: 100 µg/8 mm disc, triplicate, mean ± SD
[2] = test system: Cryptococcus neoformans (ATCC 9011); experiment: MIC, broth microdilution; details: ATCC9011, read-out: Minimum inhibitory concentration (MIC), CN
Summary of the method: (§1)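 Antifungal MICs by CLSI broth microdilution in Sabouraud liquid medium. Test compounds and standard drugs are serially diluted two-fold from 512 to 0.25. The fungal broth culture is grown 24 h at 35 °C to a 0.5 McFarland turbidity, then adjusted with sterile solution to the final inoculum.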

[3] = test system: Candida albicans (NCIM 2087); experiment: MIC, broth microdilution; details: NCIM2087, read-out: Minimum inhibitory concentration (MIC), CA
Summary of the method: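 CLSI broth microdilution in Sabouraud liquid medium, with test compound two-fold serially diluted from 512 to 0.25. Fungal broth culture grown 24 h at 35 °C to 0.5 McFarland turbidity, then adjusted with sterile solution to a final […] inoculum. MIC expressed in µg/mL.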

[4] = test system: Aspergillus niger (NCIM 2191); experiment: MIC, broth microdilution; details: NCIM2191, read-out: Minimum inhibitory concentration (MIC), AN
Summary of the method: as §1

[5] = test system: Bacillus cereus (NCIM-2458); experiment: Agar disk diffusion, inhibition zone; details: 100 µg/8 mm disc, triplicate, mean ± SD
[6] = test system: Staphylococcus aureus (ATCC 29213); experiment: MIC, broth microdilution; details: ATCC29213, read-out: Minimum inhibitory concentration (MIC), SA
Summary of the method: (§2)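 Antibacterial MICs by CLSI broth microdilution in Mueller-Hinton broth. Test compounds and standard drugs are serially diluted two-fold from 512 to 0.25. The bacterial broth culture is grown 2-6 h to a 0.5 McFarland turbidity, then adjusted with sterile solution to the final inoculum.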

[7] = test system: Salmonella typhimurium (NCIM-2501); experiment: Agar disk diffusion, inhibition zone; details: 100 µg/8 mm disc, triplicate, mean ± SD
[8] = test system: Escherichia coli (ATCC 8739); experiment: MIC, broth microdilution; details: ATCC8739, read-out: Minimum inhibitory concentration (MIC), EC
Summary of the method: (§3)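 Broth microdilution per CLSI in Mueller-Hinton broth, using two-fold serial dilutions of test compound and reference drugs from 512 to 0.25. Bacterial broth cultures were grown 2-6 h to 0.5 McFarland turbidity, then diluted with sterile solution to the final inoculum. MIC is reported in µg/mL.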

[9] = test system: Cryptococcus neoformans (ATCC 9011); experiment: Agar disk diffusion, inhibition zone; details: 100 µg/8 mm disc, triplicate, mean ± SD
[10] = test system: Aspergillus fumigatus (NCIM 2081); experiment: Agar disk diffusion, inhibition zone; details: 100 µg/8 mm disc, triplicate, mean ± SD
[11] = test system: Escherichia coli (ATCC 8739); experiment: Agar disk diffusion, inhibition zone; details: 100 µg/8 mm disc, triplicate, mean ± SD
Summary of the method: (§4)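 Agar disk diffusion on Mueller-Hinton agar plates seeded with a standard bacterial suspension. Test compound stock in DMSO, diluted with distilled water; 8 mm sterile filter-paper discs soaked in the solution. Ampicillin was the reference. Plates incubated at 35 °C for 24 h, in triplicate. Read-out is the average inhibition-zone diameter (mm) around each disc.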

[12] = test system: Streptococcus pneumonia (ATCC 49619); experiment: Agar disk diffusion, inhibition zone; details: 100 µg/8 mm disc, triplicate, mean ± SD
[13] = test system: Staphylococcus aureus (ATCC 29213); experiment: Agar disk diffusion, inhibition zone; details: 100 µg/8 mm disc, triplicate, mean ± SD
Summary of the method: as §4

[14] = test system: Pseudomonas aeruginosa (MCCB 0035); experiment: MIC, broth microdilution; details: read-out: Minimum inhibitory concentration (MIC), PA
Summary of the method: as §3

[15] = test system: Pseudomonas aeruginosa (MCCB 0035); experiment: Agar disk diffusion, inhibition zone; details: 100 µg/8 mm disc, triplicate, mean ± SD
[16] = test system: Candida albicans (NCIM 2087); experiment: Agar disk diffusion, inhibition zone; details: 100 µg/8 mm disc, triplicate, mean ± SD
[17] = test system: Aspergillus niger (NCIM 2191); experiment: Agar disk diffusion, inhibition zone; details: 100 µg/8 mm disc, triplicate, mean ± SD
Summary of the method: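 For the fungal strain, discs soaked in test compound solution (DMSO stock diluted with distilled water) sat on seeded Mueller-Hinton agar. Clotrimazole was the reference. Incubation ran 48 h at 35 °C, in triplicate. Zone of growth inhibition recorded in mm as the mean diameter around each disc.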

[18] = test system: Klebsiella aerogenes (NCIM-2098); experiment: MIC, broth microdilution; details: NCIM2098, read-out: Minimum inhibitory concentration (MIC), KA
Summary of the method: as §2

[19] = test system: Lactobacillus casei (NCIM-2651); experiment: Agar disk diffusion, inhibition zone; details: 100 µg/8 mm disc, triplicate, mean ± SD
[20] = test system: Aspergillus fumigatus (NCIM 2081); experiment: MIC, broth microdilution; details: NCIM2081, read-out: Minimum inhibitory concentration (MIC), AF
Summary of the method: as §1

[21] = test system: Bacillus cereus (NCIM-2458); experiment: MIC, broth microdilution; details: NCIM2458, read-out: Minimum inhibitory concentration (MIC), BC
Summary of the method: as §3

SMILES | Diameter of growth inhibition zone, KA [1] | MIC [2] | MIC [3] | MIC [4] | Diameter of growth inhibition zone, BC [5] | MIC [6] | Diameter of growth inhibition zone, ST [7] | MIC [8] | Diameter of growth inhibition zone, CN [9] | Diameter of growth inhibition zone, AF [10] | Diameter of growth inhibition zone, EC [11] | Diameter of growth inhibition zone, SP [12] | Diameter of growth inhibition zone, SA [13] | MIC [14] | Diameter of growth inhibition zone, PA [15] | Diameter of growth inhibition zone, CA [16] | Diameter of growth inhibition zone, AN [17] | MIC [18] | Diameter of growth inhibition zone, LC [19] | MIC [20] | further results
Cc1ccc(S(=O)(=O)N2C(=O)CSC2c2cccc(F)c2)cc1 (stereo not drawn) [5i, 2-(3-Fluorophenyl)-3-[(4-methylphenyl)sulfonyl]-1,3-thiazolidin-4-one] | 12 ± 0.4 mm | 16 µg/mL (≈ 45.5 µM) | 16 µg/mL (≈ 45.5 µM) | 32 µg/mL (≈ 91.1 µM) | 14 ± 0.9 mm | 16 µg/mL (≈ 45.5 µM) | 10 ± 0.76 mm | 16 µg/mL (≈ 45.5 µM) | 14 ± 1.3 mm | 15 ± 0.6 mm | 22.8 ± 0.63 mm | 12 ± 0.4 mm | 17 ± 0.53 mm | 32 µg/mL (≈ 91.1 µM) | 18 ± 0.23 mm | 15 ± 0.32 mm | 11 ± 0.9 mm | 32 µg/mL (≈ 91.1 µM) | 18 ± 1.62 mm | 8 µg/mL (≈ 22.8 µM) | MIC [21]: 16 µg/mL (≈ 45.5 µM)
Cc1ccc(S(=O)(=O)N2C(=O)CSC2c2ccccc2Br)cc1 (stereo not drawn) [5b, 2-(2-Bromophenyl)-3-[(4-methylphenyl)sulfonyl]-1,3-thiazolidin-4-one] | 10 ± 0.5 mm | 128 µg/mL (≈ 310 µM) | 32 µg/mL (≈ 77.6 µM) | 64 µg/mL (≈ 155 µM) | 10 ± 0.34 mm | 32 µg/mL (≈ 77.6 µM) | 12 ± 0.7 mm | 16 µg/mL (≈ 38.8 µM) | 7.2 ± 0.3 mm | 10 ± 0.9 mm | 14 ± 0.56 mm | 08 ± 0.7 mm | 16 ± 1.1 mm | 32 µg/mL (≈ 77.6 µM) | 15 ± 0.93 mm | 11.6 ± 0.65 mm | 10.8 ± 0.51 mm | 64 µg/mL (≈ 155 µM) | 10 ± 0.6 mm | 64 µg/mL (≈ 155 µM) | MIC [21]: 64 µg/mL (≈ 155 µM)
Cc1ccc(S(=O)(=O)N2C(=O)CSC2c2cccc(C)c2)cc1 (stereo not drawn) [5s, 2-(3-Methylphenyl)-3-[(4-methylphenyl)sulfonyl]-1,3-thiazolidin-4-one] | 08 ± 1.3 mm | 128 µg/mL (≈ 368 µM) | 64 µg/mL (≈ 184 µM) | 128 µg/mL (≈ 368 µM) | 10 ± 0.2 mm | 128 µg/mL (≈ 368 µM) | 10 ± 0.4 mm | 16 µg/mL (≈ 46 µM) | 9 ± 0.5 mm | 9.2 ± 1.5 mm | 17 ± 1.5 mm | 08 ± 0.4 mm | 13 ± 1.5 mm | 64 µg/mL (≈ 184 µM) | 15 ± 0.32 mm | 10 ± 1.1 mm | 9.6 ± 0.63 mm | 128 µg/mL (≈ 368 µM) | 10 ± 0.6 mm | 64 µg/mL (≈ 184 µM) | MIC [21]: 64 µg/mL (≈ 184 µM)
Cc1ccc(S(=O)(=O)N2C(=O)CSC2c2cccc(Cl)c2)cc1 (stereo not drawn) [5f, 2-(3-Chlorophenyl)-3-[(4-methylphenyl)sulfonyl]-1,3-thiazolidin-4-one] | 18 ± 0.23 mm | 32 µg/mL (≈ 87 µM) | 16 µg/mL (≈ 43.5 µM) | 16 µg/mL (≈ 43.5 µM) | 12 ± 2.2 mm | 32 µg/mL (≈ 87 µM) | 14 ± 0.2 mm | 8 µg/mL (≈ 21.7 µM) | 10 ± 0.7 mm | 11.8 ± 1.5 mm | 18 ± 0.23 mm | 18 ± 0.7 mm | 20 ± 1.2 mm | 16 µg/mL (≈ 43.5 µM) | 18 ± 0.56 mm | 12 ± 0.35 mm | 11.2 ± 0.6 mm | 8 µg/mL (≈ 21.7 µM) | 14 ± 0.6 mm | 64 µg/mL (≈ 174 µM) | MIC [21]: 32 µg/mL (≈ 87 µM)
Cc1ccc(S(=O)(=O)N2C(=O)CSC2c2cccc(O)c2)cc1 (stereo not drawn) [5l, 2-(3-Hydroxyphenyl)-3-[(4-methylphenyl)sulfonyl]-1,3-thiazolidin-4-one] | 14 ± 0.4 mm | 128 µg/mL (≈ 366 µM) | 16 µg/mL (≈ 45.8 µM) | 64 µg/mL (≈ 183 µM) | 08 ± 0.5 mm | 64 µg/mL (≈ 183 µM) | 10 ± 0.3 mm | 16 µg/mL (≈ 45.8 µM) | 12 ± 1.4 mm | 12 ± 2.3 mm | 17.8 ± 1.1 mm | 10 ± 0.5 mm | 14 ± 1.2 mm | 32 µg/mL (≈ 91.6 µM) | 16 ± 1.5 mm | 17 ± 0.5 mm | 14 ± 1.5 mm | 16 µg/mL (≈ 45.8 µM) | 12 ± 1.6 mm | 64 µg/mL (≈ 183 µM) | MIC [21]: 128 µg/mL (≈ 366 µM)
